From ChEMBL document CHEMBL1122595, “Stereochemical considerations and the antiinflammatory activity of 6-amino-6,7,8,9-tetrahydro-5H-benzocyclohepten-5-ols and related derivatives” (1984) come the findings set out here.

Experiment [1] concerns Rattus norvegicus. Nature of the experiment: Antiinflammatory activity in rats by using reverse passive Arthus reaction (RPAR) assay at dose level of 50 mg/Kg by peroral administration. It is filed as functional. The gist of the method: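 Rats fasted 24 h before and during study, water ad libitum; groups of at least six dosed by gavage in methylcellulose 1 h before iv (penile vein) BSA 1 mg sensitization under light ether; 1 h later subplantar anti-BSA 0.1 mg in right hind paw. Paw volume by mercury plethysmograph immediately and 2 h postchallenge; percent inhibition vs MC controls, ANOVA (Duncan, Dunnett).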

Experiment [2] is filed under the species Rattus norvegicus. Description: The relative potency was evaluated by considering the potency of indomethacin as 1. It is filed as functional. In short, it runs like this: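 Rat reverse passive Arthus paw oedema (oral gavage in methylcellulose 1 h before iv BSA, subplantar anti-BSA 1 h later, plethysmograph change over 2 h); three to five dose points; ED50 and potency relative to indomethacin standard derived by linear regression.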

Each structure is given as a SMILES string.

In experiment [1], `CC(=O)Nc1ccc2c(c1)C(O)C(N)CCC2` (stereo unspecified) gave an Inhibitory response of 18%.

As for `NC1CCCc2cc(Cl)ccc2C1O` (stereo unspecified), in experiment [1], the Inhibitory response was 94%. The Relative potency in experiment [2] amounted to 0.08.

Consider `Cl.NC1CCCc2cc(F)ccc2C1O` (stereo unspecified), for which the Inhibitory response in experiment [1] is reported as 100%. In experiment [2], the Relative potency was determined as 0.18.

In the case of `O=C1NC2CCCc3cc(F)ccc3C2O1` (stereo in doubt; 20e), the Inhibitory response in experiment [1] worked out at 96%. The Relative potency in experiment [2] was found to be 0.04.

On to `NC1CCCc2ccc(SCc3ccccc3)cc2C1O` (stereo in doubt; 4w), for which the Inhibitory response in experiment [1] was determined as 31%.

In experiment [1], `CS(=O)(=O)c1ccc2c(c1)C(O)C(N)CCC2` (stereo unspecified) had an Inhibitory response of 5%.

Consider `COc1cc2c(cc1OC)C(O)C(N)CCCC2.Cl` (stereo unspecified), for which the Inhibitory response in experiment [1] is on record as 0%.

In turn, `Cl.NC1CCCc2ccccc2C1O` (stereo in doubt; 4a) yielded an Inhibitory response in experiment [1] of 93%.

`COc1ccc2c(c1)C(O)C(N)CCC2` (stereo in doubt; 4i) came in with an Inhibitory response in experiment [1] of 98%. This compound also gave a Relative potency in experiment [2] of 0.75.

As for `COc1cc2c(cc1OC)C(O)C(N)CCC2.Cl` (stereo in doubt; 4ee), the Inhibitory response in experiment [1] is 13%. Moreover, the Relative potency in experiment [2] was 0.03.

As for `CSc1ccc2c(c1)CCCC(N)C2O` (stereo unspecified), the Inhibitory response in experiment [1] is 84%. Moreover, in experiment [2], the Relative potency is listed as 0.04.

In turn, `Cl.NC1CCCc2ccccc2C1O` (stereo in doubt; 4c) registered an Inhibitory response in experiment [1] of 11%. Besides, the Relative potency in experiment [2] came to 0.02.

The compound `CC(C)(C)C(=O)OCOc1ccc2c(c1)C(O)C(N)CCC2` (stereo in doubt; 4r) had an Inhibitory response in experiment [1] of 3%.

In experiment [1], `O=C1NC2CCCc3ccccc3C2O1` (stereo in doubt; 19a) yielded an Inhibitory response of 77%.

In the case of `Cl.N[C@@H]1CCCc2cccnc2[C@@H]1O`, the Inhibitory response in experiment [1] worked out at 36%.

Regarding `C[S+]([O-])c1ccc2c(c1)C(O)C(N)CCC2` (stereo unspecified), the Inhibitory response in experiment [1] came to 7%.

`COc1cc2c(cc1OC)C(O)C(N)CCC2.Cl` (stereo in doubt; 4dd) returned an Inhibitory response in experiment [1] of 93%. The Relative potency in experiment [2] is listed as 0.2.

Regarding `COc1ccc2c(c1)C1OC(=O)NC1CCC2` (stereo in doubt; 20f), the Inhibitory response in experiment [1] came to 24%.

`COc1cc2c(cc1[S+](C)[O-])C(O)C(N)CCC2` (stereo in doubt; 4hh) showed an Inhibitory response in experiment [1] of 8%.

With `CSc1ccc2c(c1)C(O)C(N)CCC2` (stereo in doubt; 4k), the Inhibitory response in experiment [1] was 90%. Besides, in experiment [2], the Relative potency turned out to be 0.56.

With `O=C1N[C@@H]2CCCc3cccnc3[C@@H]2O1`, in experiment [1], the Inhibitory response was 82%. Moreover, the Relative potency in experiment [2] came out at 0.3.

`NC1CCCc2ccc(Cl)cc2C1O` (stereo in doubt; 4aa): the Inhibitory response in experiment [1] is recorded as 44%.

Turning to `O=C1NC2CCCc3cc(Cl)ccc3C2O1` (stereo in doubt; 19e), the Inhibitory response in experiment [1] is listed as 9%.

Compound `CSc1ccc2c(c1)C(O)C(N)CCC2` (stereo in doubt; 4l) registered an Inhibitory response in experiment [1] of 11%. This compound showed a Relative potency in experiment [2] of 0.02.

The compound `NC1CCCc2ccc(F)cc2C1O` (stereo unspecified) registered an Inhibitory response in experiment [1] of 96%. Besides, in experiment [2], the Relative potency was 0.15.

As for `NC[C@@H](O)c1ccccc1`, the Inhibitory response in experiment [1] was determined as 21%.

In experiment [1], `CC(C)Oc1ccc2c(c1)C(O)C(N)CCC2` (stereo in doubt; 4n) displayed an Inhibitory response of 4%.

On to `O=C1NC2CCCc3ccc(Cl)cc3C2O1` (stereo in doubt; 20h), for which, in experiment [1], the Inhibitory response was 29%.

Take `O=C1NC2CCCc3cc(Cl)ccc3C2O1` (stereo in doubt; 20d): the Inhibitory response in experiment [1] was determined as 18%.

On to `Cl.N[C@@H]1CSCc2ccccc2[C@@H]1O`, for which the Inhibitory response in experiment [1] is recorded as 2%.

`CC(C)c1ccc2c(c1)C1OC(=O)NC1CCC2` (stereo in doubt; 20g): the Inhibitory response in experiment [1] is 37%.

As to `CC(C)(C)C(=O)OCOc1ccc2c(c1)C(O)C(N)CCC2` (stereo in doubt; 4q), in experiment [1], the Inhibitory response stood at 16%.

Turning to `COc1ccc2c(c1)CCCC(N)C2O` (stereo unspecified), the Inhibitory response in experiment [1] is listed as 80%. In addition, the Relative potency in experiment [2] was determined as 0.1.

`CC(C)c1ccc2c(c1)C(O)C(N)CCC2` (stereo unspecified): in experiment [1], the Inhibitory response worked out at 100%. For the same compound, in experiment [2], the Relative potency is recorded as 0.12.

On to `NC[C@H]1c2ccccc2CCC[C@H]1O`, for which, in experiment [1], the Inhibitory response worked out at 8%.

`O=C1NC2CCCc3ccc(F)cc3C2O1` (stereo in doubt; 19j): the Inhibitory response in experiment [1] was determined as 19%.

With `NC1CCCc2ccc(Cl)cc2C1O` (stereo in doubt; 4z), the Inhibitory response in experiment [1] is 94%. Further, the Relative potency in experiment [2] was determined as 0.34.

In experiment [1], `O=C1NC2CCCc3ccc(F)cc3C2O1` (stereo in doubt; 20i) gave an Inhibitory response of 78%. Also, the Relative potency in experiment [2] is listed as 0.03.

With `COc1ccc2c(c1)C(O)C(N)CCC2` (stereo in doubt; 4j), in experiment [1], the Inhibitory response is listed as 13%. Moreover, the Relative potency in experiment [2] was 0.02.

With `Cc1ccc2c(c1)CCCC(N)C2O` (stereo unspecified), the Inhibitory response in experiment [1] came out at 93%. The same compound had a Relative potency in experiment [2] of 0.05.

In experiment [1], `COc1ccc2c(c1)C1OC(=O)NC1CCC2` (stereo in doubt; 19g) showed an Inhibitory response of 20%.

`NC1CCCc2ccc(SCc3ccccc3)cc2C1O` (stereo in doubt; 4v) returned an Inhibitory response in experiment [1] of 99%.

Turning to `CC(C)Oc1ccc2c(c1)C(O)C(N)CCC2` (stereo in doubt; 4m), the Inhibitory response in experiment [1] is reported as 77%. Further, in experiment [2], the Relative potency is on record as 0.18.

In experiment [1], `N[C@@H]1CCCc2cccnc2[C@@H]1O` displayed an Inhibitory response of 28%.

In the case of `Cc1ccc2c(c1)CCCC1NC(=O)OC21` (stereo unspecified), the Inhibitory response in experiment [1] was 28%.

In experiment [1], `COc1cc2c(cc1SC)C(O)C(N)CCC2` (stereo in doubt; 4gg) gave an Inhibitory response of 29%.

With `NC[C@@H]1c2ccccc2CCC[C@H]1O`, in experiment [1], the Inhibitory response is listed as 0%.

For `CC(C)c1ccc2c(c1)C1OC(=O)NC1CCC2` (stereo in doubt; 19h), in experiment [1], the Inhibitory response is 7%.

In experiment [1], `O=C1NC2CCCc3ccc(Cl)cc3C2O1` (stereo in doubt; 19i) had an Inhibitory response of 9%.

In turn, `COc1cc2c(cc1SC)C(O)C(N)CCC2` (stereo in doubt; 4ff) returned an Inhibitory response in experiment [1] of 81%. The compound also came in with a Relative potency in experiment [2] of 0.05.

Regarding `COc1cc2c(cc1[S+](C)[O-])C(O)C(N)CCC2` (stereo in doubt; 4ii), the Inhibitory response in experiment [1] turned out to be 0%.

Compound `O=C1NC2CCCc3ccccc3C2O1` (stereo in doubt; 19b) registered an Inhibitory response in experiment [1] of 24%.

For `COc1ccc2c(c1)CCCC1NC(=O)OC21` (stereo unspecified), the Inhibitory response in experiment [1] is reported as 0%.

`CC(C)Sc1ccc2c(c1)C(O)C(N)CCC2` (stereo unspecified) registered an Inhibitory response in experiment [1] of 39%.

For the compound `O=C1NC2CCCc3ccccc3C2O1` (stereo in doubt; 20a), the Inhibitory response in experiment [1] is recorded as 92%. The Relative potency in experiment [2] came to 0.06.

As for `Cl.NC1CCCc2ccc([N+](=O)[O-])cc2C1O` (stereo unspecified), the Inhibitory response in experiment [1] is recorded as 100%. Besides, the Relative potency in experiment [2] amounted to 0.25.

`Cl.NC1CCCc2ccccc2C1O` (stereo in doubt; 4b) had an Inhibitory response in experiment [1] of 98%. In experiment [2], this compound had a Relative potency of 0.15.

`O=C1NC2CCCc3cc(F)ccc3C2O1` (stereo in doubt; 19f): the Inhibitory response in experiment [1] amounted to 39%.
